# In ChEMBL document CHEMBL1129287, “Substituted xanthines, pteridinediones, and related compounds as potential antiinflammatory agents. Synthesis and biological evaluation of inhibitors of tumor necrosis factor alpha” (J Med Chem, 1996):
# Tested on: Mus musculus
# Assay: Percent protection against TNF-alpha induced leukopenia in mice at a dose of 50 mg/Kg
# Format: functional
# In short: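 Mice given compound intraperitoneally in 250 uL saline, then 60 min later […] LPS in saline, ip. Blood was taken 2 h after LPS by retro-orbital puncture into heparinized tubes. Nucleated cells were counted, with neutrophil content as the leukopenia read-out.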
smiles,measurement,value
CCCn1c(=O)n(CCCC(=O)OCC)c(=O)c2nccnc21,Protection,60%
